From ChEMBL document CHEMBL1773055, “A chemotype that inhibits three unrelated pathogenic targets: the botulinum neurotoxin serotype A light chain, P. falciparum malaria, and the Ebola filovirus” (J Med Chem, 2011)
The source made the active and inactive calls. The rule behind the calls is not given here.

Key:
[1] = Inhibition of beta-hematin formation; type: functional
Plasmodium falciparum [2] = test: Antimalarial activity against Plasmodium falciparum D6; type: functional, organism-based
Plasmodium falciparum [3] = test: Resistance index, ratio of IC50 for Plasmodium falciparum C235 to IC50 for Plasmodium falciparum D6; type: functional
Plasmodium falciparum [4] = test: Antimalarial activity against Plasmodium falciparum C235; type: functional, organism-based
[5] = target: Botulinum neurotoxin type A (Clostridium botulinum) (UniProt P0DPI0); test: (§1) Inhibition of clostridium botulinum Botulinum neurotoxin type A light chain at 20 uM
Botulinum neurotoxin type A (Clostridium botulinum), sequence (P0DPI0 2-448 limits assumed): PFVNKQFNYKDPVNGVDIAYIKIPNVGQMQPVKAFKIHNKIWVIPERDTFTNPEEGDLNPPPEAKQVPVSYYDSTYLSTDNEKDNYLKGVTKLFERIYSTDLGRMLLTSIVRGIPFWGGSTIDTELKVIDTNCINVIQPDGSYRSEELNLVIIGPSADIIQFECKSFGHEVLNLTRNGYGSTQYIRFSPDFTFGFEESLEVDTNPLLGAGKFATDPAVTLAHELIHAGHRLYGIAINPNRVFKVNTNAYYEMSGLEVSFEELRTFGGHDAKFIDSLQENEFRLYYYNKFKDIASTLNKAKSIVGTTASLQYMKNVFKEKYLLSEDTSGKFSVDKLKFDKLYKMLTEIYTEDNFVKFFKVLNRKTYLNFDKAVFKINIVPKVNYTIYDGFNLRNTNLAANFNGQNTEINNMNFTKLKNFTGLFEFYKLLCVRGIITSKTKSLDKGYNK
Procedure, shortened: (§2)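 Recombinant BoNT/A LC and peptide substrate were incubated in 40 mM HEPES–0.05% Tween pH 7.3 with 0.5 mg/ml BSA and 50 μM excess ZnCl2 at 37°C, with compound at 20 μM. Reactions were quenched with TFA, and substrate hydrolysis was quantified by reverse-phase HPLC peak areas. Percent inhibition was measured in duplicate.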

Plasmodium falciparum [6] = test: Antimalarial activity against Plasmodium falciparum W2; type: functional, organism-based
Plasmodium falciparum [7] = test: Resistance index, ratio of IC50 for Plasmodium falciparum W2 to IC50 for Plasmodium falciparum D6; type: functional
Procedure, shortened: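 P. falciparum clones D6 (CQ/MFQ-susceptible, Sierra I/UNC), W2 (CQ-resistant, MFQ-susceptible, Indochina I) and TM91C235 (CQ- and MFQ-resistant, South-East Asian) were tested in a modified Desjardins in vitro susceptibility screen, giving IC50 and IC90. Resistance index is IC50 of the resistant strain divided by IC50 against D6 (W2/D6, C235/D6).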

[8] = Inhibition of beta-hematin formation assessed as drug-hematin ratio for 50% inhibition by BHIA assay; type: functional
Ebolavirus [9] = test: Antiviral activity against Zaire ebolavirus expressing enhanced GFP in Vero 76 cells at 20 uM after 48 hrs by standard Plaque assay; type: functional; settings: Orthoebolavirus
Vero = test: Cytotoxicity against african green monkey Vero 76 cells at 20 uM; type: cell-based; settings: chlorocebus sabaeus
Ebolavirus [10] = test: Antiviral activity against Zaire ebolavirus expressing enhanced GFP in Vero 76 cells after 48 hrs by standard Plaque assay; type: functional, cell-based; settings: Orthoebolavirus
[11] = target: Botulinum neurotoxin type A (Clostridium botulinum, UniProt P0DPI0); test: as §1; procedure, shortened: as §2
Botulinum neurotoxin type A, sequence (P0DPI0 2-448 limits assumed): as above

Liver = test: Half life in mouse liver microsomes; type: ADME, Microsome
Procedure, shortened: (§3)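 Compound at 10 μM was incubated with mouse or human liver microsomes (1 mg/mL protein) in 0.1 M sodium phosphate pH 7.4 with an NADPH-regenerating system at 37°C, started by G6PD. Samples were quenched with cold acetonitrile at 0, 10, 30 and 60 min and analysed by LC-MS/MS. Half-life = 0.693/k.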

[12] = Selectivity index, ratio of IC50 for […] cells to IC50 for Plasmodium falciparum D6; type: toxicity, cell-based; settings: read-out: Ratio IC50
[13] = Selectivity index, ratio of IC50 for […] cells to IC50 for Plasmodium falciparum W2; type: toxicity, cell-based; settings: read-out: Ratio IC50
[14] = Selectivity index, ratio of IC50 for […] cells to IC50 for Plasmodium falciparum C235; type: toxicity, cell-based; settings: read-out: Ratio IC50
[15] = Selectivity index, ratio of IC90 for […] cells to IC90 for Plasmodium falciparum C235; type: toxicity, cell-based
RAW264.7 = test: Cytotoxicity against rat RAW264.7 cells by MTT assay; type: cell-based; settings: for IC50: Mus musculus, RAW264.7; for IC90: […]
Procedure, shortened: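 RAW 264.7 cells were seeded at 2.5×10^4 per well about 12 h before dosing. They were exposed to 0.29–48 μg/ml compound for 48 h at 37°C, 5% CO2. Viability was read by MTT reduction, with a DMSO control. Runs were in duplicate, and IC50 came from sigmoidal variable-slope dose-response fits.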

[16] = Selectivity index, ratio of IC90 for […] cells to IC90 for Plasmodium falciparum W2; type: toxicity, cell-based
[17] = Selectivity index, ratio of IC90 for […] cells to IC90 for Plasmodium falciparum D6; type: toxicity, cell-based
Liver microsomes = test: Half life in human liver microsomes; type: ADME, Microsome; procedure, shortened: as §3
[18] = Cytotoxicity against human NCI60 cells; type: functional
Mus musculus = test: Toxicity against ICR mouse at 160 mg/kg, po for 3 consecutive days measured; type: organism-based; parameters: dose 160 mg/kg, route oral; settings: in vivo
Procedure, shortened: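 P. berghei (P-line)-infected outbred ICR mice were given compound orally in 0.5% hydroxyethylcellulose/0.1% Tween 80 daily for 3 days. Toxicity was judged from overt physical or behavioural changes, checked twice daily, plus gross necropsy of all mice.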

Plasmodium berghei = test: Antiplasmodial activity against Plasmodium berghei str. ANKA infected in ICR mouse assessed as protection against infection; type: functional, organism-based
Procedure, shortened: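 ICR mice were dosed orally once daily on days -1, 0 (1–3 h before inoculation) and +1, with compound in 0.5% hydroxyethylcellulose/0.1% Tween 80. On day 0 they received 1.0×10^5 P. berghei ANKA sporozoites IV, taken from Anopheles dirus salivary glands. Giemsa thick/thin tail smears were read on days 4–31. Protection meant no parasitemia within 10 days and negative smears through day 31.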

Compound | IC50 (Plasmodium falciparum [2]) [nM] | IC90 (Plasmodium falciparum [2]) [nM] | Ratio IC50 (Plasmodium falciparum [3]) | IC50 (Plasmodium falciparum [4]) [nM] | IC90 (Plasmodium falciparum [4]) [nM] | inhibition [5] [%] | IC50 (Plasmodium falciparum [6]) [nM] | IC90 (Plasmodium falciparum [6]) [nM] | Ratio IC50 (Plasmodium falciparum [7]) | further results
Cc1cc(NCCN2CCCC2)c2ccc3c(ccc4c(NCCN5CCCC5)cc(C)nc43)c2n1.Cl | 16.8 | 32.3 | 1.54 | 25.9 | 40.3 | 60.3 | 8.11 | 28 | 0.48 | inhibition [1]: Dose-dependent effect; IC50 [8]: 0.401 equiv
Cc1cc(NCCCN2CCCCC2)c2ccc3c(ccc4c(NCCCN5CCCCC5)cc(C)nc43)c2n1.Cl | 9.26 | 17.4 | 2.68 | 24.8 | 41.2 | 66.1 | 6.98 | 22.5 | 0.75 | inhibition at 20 µM (Ebolavirus [9]): 100%; Activity (Vero): < 20%; IC50 (Ebolavirus [10]): 5000 nM
Cc1cc(NCCCCN)c2ccc3c(ccc4c(NCCCCN)cc(C)nc43)c2n1 |  |  |  |  |  | 72.2 |  |  |  | 
Cc1cc(NCCN)c2ccc3c(ccc4c(NCCN)cc(C)nc43)c2n1.Cl | 270 | 355 | 3.78 | 1020 | 1760 | 62.7 | 871 | 1790 | 3.22 | Ki [11]: 8700 nM
CCN(CC)CCCNc1cc(C)nc2c1ccc1c2ccc2c(NCCCN(CC)CC)cc(C)nc21.Cl | 30 | 49.5 | 2.22 | 66.5 | 286 | 64.7 | 8.65 | 46.7 | 0.29 | 
Cc1cc(NCCCN)c2ccc3c(ccc4c(NCCCN)cc(C)nc43)c2n1.Cl | 708 | 1010 | 2.87 | 2030 | 3050 | 70 | 1700 | 3260 | 2.4 | 
Cc1cc(NCCCN2CCOCC2)c2ccc3c(ccc4c(NCCCN5CCOCC5)cc(C)nc43)c2n1.Cl | 5.23 | 8.47 | 1.54 | 8.05 | 17.4 | 55.6 | 2 | 6.38 | 0.38 | inhibition [1]: Dose-dependent effect; t1/2 (Liver): > 1 h; inhibition at 20 µM (Ebolavirus [9]): 96%; selectivity ratio [12]: 1430; selectivity ratio [13]: 3740; selectivity ratio [14]: 929; selectivity ratio [15]: 635; Activity (Vero): < 20%; IC50 (RAW264.7): 7480 nM; IC90 (RAW264.7): 11000 nM; selectivity ratio [16]: 1730; selectivity ratio [17]: 1300; IC50 (Ebolavirus [10]): 2500 nM; t1/2 (Liver microsomes): 0.667 h; inhibition (INH) [18]: 92%; IC50 [8]: 0.52 equiv
C[C@@H]1CC[C@H]2[C@@H](C)C(=O)O[C@@H]3O[C@@]4(C)CC[C@@H]1[C@]32OO4 [ARTEMISININ] | 9 | 12.8 |  | 13 | 17.4 |  | 6.7 | 11.5 |  | 
Cc1cc(NCCCN(C)C)c2ccc3c(ccc4c(NCCCN(C)C)cc(C)nc43)c2n1.Cl | 103 | 210 | 0.53 | 54.8 | 699 | 68.9 | 353 | 709 | 3.41 | 
Cc1cc(NCCN2CCCCC2)c2ccc3c(ccc4c(NCCN5CCCCC5)cc(C)nc43)c2n1.Cl | 8.79 | 13.2 | 1.2 | 10.6 | 14.9 | 63.4 | 5.5 | 15.4 | 0.62 | 
Cc1cc(NCCN2CCOCC2)c2ccc3c(ccc4c(NCCN5CCOCC5)cc(C)nc43)c2n1.Cl | 5.93 | 12.6 | 1.66 | 9.84 | 16.5 | 39 | 6.12 | 11.5 | 1.03 | inhibition [1]: Dose-dependent effect; t1/2 (Liver): > 1 h; inhibition at 20 µM (Ebolavirus [9]): 53%; selectivity ratio [12]: 1720; selectivity ratio [13]: 1660; selectivity ratio [14]: 1030; selectivity ratio [15]: 1820; IC50 (RAW264.7): 10200 nM; IC90 (RAW264.7): 29900 nM; selectivity ratio [16]: 2600; selectivity ratio [17]: 2370; t1/2 (Liver microsomes): > 1 h; inhibition (INH) [18]: 91%; IC50 [8]: 0.473 equiv
CCN(CC)CCNc1cc(C)nc2c1ccc1c2ccc2c(NCCN(CC)CC)cc(C)nc21.Cl | 6.01 | 9.01 | 0.55 | 3.32 | 3.79 | 55.4 |  | 10.1 | 0.57 | t1/2 (Liver): > 1 h; inhibition at 20 µM (Ebolavirus [9]): 97%; selectivity ratio [12]: 1560; selectivity ratio [13]: 2690; selectivity ratio [14]: 282; selectivity ratio [15]: 2830; Activity (Vero): < 20%; IC50 (RAW264.7): 9350 nM; IC90 (RAW264.7): 10700 nM; Activity (Mus musculus): Non-toxic; selectivity ratio [16]: 1060; Activity (Plasmodium berghei): inactive; selectivity ratio [17]: 1190; IC50 (Ebolavirus [10]): 5000 nM; t1/2 (Liver microsomes): > 1 h
CCN(CC)CCCC(C)Nc1ccnc2cc(Cl)ccc12 (configuration not stated) [CHLOROQUINE] |  | 16.1 |  |  | 373 |  |  | 698 |  | 
Cc1cc(NCCN(C)C)c2ccc3c(ccc4c(NCCN(C)C)cc(C)nc43)c2n1.Cl |  | 20.8 | 0.98 | 15.3 | 26 | 57 | 9.19 | 31.2 | 0.59 | 
Cc1cc(NCCCN2CCCC2)c2ccc3c(ccc4c(NCCCN5CCCC5)cc(C)nc43)c2n1.Cl | 14.8 | 39.4 | 2.31 | 34.3 | 95.2 | 73.5 | 7.75 | 25.4 | 0.52 | 
